MC4R ag barr = agonists of human melanocortin 4 receptor (MC4R) beta-arrestin | 0.98% of 360,000 active | activation, % at 8.9 µM | U2OS MC4R beta-arrestin complementation, luminescence; percent of melanotan II response, DMSO zero | P32245;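 active = activation above a per-plate cutoff, the mean activation of sample wells on that plate plus 3 SD, cut at about 8% in these data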
MC4R antag cAMP = blocks human MC4R cAMP signaling; P32245; MC4R-expressing cells, MTII-stimulated cAMP, LANCE TR-FRET; inhibition, % at 6.5 µM; 0.48% of 360,000 active;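 active = inhibition above its plate's cutoff, the mean of tested wells on that plate plus 3 SD, cut at about 29% in these data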;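 also: 0% = Melanotan II alone and 100% = Melanotan II plus saturating MCL0020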
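System: U2OS cells stably expressing human melanocortin 4 receptor (MC4R). Reagent: Melanotan II challenge after compound preincubation. Doses: 6.5 µM. Times: 30-min compound, 1-h challenge, 1-h detection, room temperature. Measured by: TR-FRET with Eu-cAMP and labeled anti-cAMP, 671 nm. Replicates: singlicate.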
Granule exo inh = blocks lytic granule exocytosis | TALL-104 LAMP-1 surface exposure, flow cytometry; cells stimulated with thapsigargin and PMA | AID 651702 | 0.66% of 360,000 active | inhibition, % at 10 µM;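 active = inhibition above about 55%, limit read from the data; inconclusive = no clear call, values can overlap the other calls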
iPSC survival up = hiPSC single-cell survival enhancement; ATPlite luminescence; 100% = ROCK inhibitor wells, 0% = DMSO; survival enhancement, % at 20 µM; 0.044% of 360,000 active; AID 602274; in the data active = survival enhancement above about 18%;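 also: cells exposed to compounds for 16 hours before the ATP read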
TbMetRS inhib = Trypanosoma brucei MetRS inhibition | purified T. brucei MetRS, ATP depletion, Kinase-Glo luminescence | inhibition, % at 11.9 µM | 0.4% of 360,000 active;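 active = inhibition above a per-plate cutoff of the control wells' mean inhibition plus 3 SD, cut at about 5.5% in these data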;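 also: 0% = DMSO wells median and 100% = median of wells with control inhibitor compound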
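Dosing: 11.9 µM compound single dose, 0.9% DMSO; Assay system: purified T. brucei MetRS enzyme; Measured by: Kinase-Glo luciferase luminescence reporting remaining unconsumed ATP; Schedule: 15 min plus 2 h at 25 °C.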
ABCB6 inh MLPCN = blocks the human ABCB6 transporter; Q9NP58; K562-ABCB6 porphyrin accumulation, flow cytometry, 1 h; active compounds read low; fluorescence ratio to DMSO, % at 10 µM; 0.19% of 360,000 active;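 active = fluorescence ratio to DMSO below 75%, the collection mean minus 3 SD; inconclusive = too few cells collected in the well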;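 also: signal is porphyrin accumulated inside mitochondria; 100% equals median channel fluorescence of DMSO control wells; lower ratio means ABCB6 inhibition with less porphyrin fluorescence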
MC4R barr conf = human MC4R beta-arrestin agonism confirmation | activation, % at 8.9 µM | shares compounds with MC4R ag barr | 31% of 2,400 active | U2OS MC4R beta-arrestin recruitment, luminescence; scaled DMSO 0%, Melanotan II 100%;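 active = mean activation across replicates above the hit cutoff set in the earlier primary screen, cut at about 8% in these data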
MOR-DOR barr ag = counter-screen for MC4R agonists: agonists of mu-delta opioid heterodimer; activation, % at 9.2 µM; 5.8% of 2,400 active; shares compounds with MC4R ag barr; U2OS PathHunter beta-arrestin, beta-gal luminescence; percent of deltorphin B response, DMSO zero;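 active = mean activation across replicates exceeds the hit threshold derived in the earlier primary screen, cut at about 18% in these data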;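 also: 100% = deltorphin B at 0.9 µM final and 0% = DMSO alone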
Target sequence (P35372 whole entry, looked up): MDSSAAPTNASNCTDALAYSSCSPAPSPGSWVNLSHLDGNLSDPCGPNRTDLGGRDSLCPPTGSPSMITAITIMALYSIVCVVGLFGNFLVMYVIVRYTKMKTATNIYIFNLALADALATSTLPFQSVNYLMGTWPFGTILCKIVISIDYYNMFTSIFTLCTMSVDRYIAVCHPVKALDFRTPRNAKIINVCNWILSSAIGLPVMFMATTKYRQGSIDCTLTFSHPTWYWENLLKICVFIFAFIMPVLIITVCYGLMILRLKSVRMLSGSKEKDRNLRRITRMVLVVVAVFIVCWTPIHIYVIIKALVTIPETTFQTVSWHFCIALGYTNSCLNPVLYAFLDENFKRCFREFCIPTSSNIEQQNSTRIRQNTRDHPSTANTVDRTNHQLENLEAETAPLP
Target sequence (P41143 whole entry, looked up): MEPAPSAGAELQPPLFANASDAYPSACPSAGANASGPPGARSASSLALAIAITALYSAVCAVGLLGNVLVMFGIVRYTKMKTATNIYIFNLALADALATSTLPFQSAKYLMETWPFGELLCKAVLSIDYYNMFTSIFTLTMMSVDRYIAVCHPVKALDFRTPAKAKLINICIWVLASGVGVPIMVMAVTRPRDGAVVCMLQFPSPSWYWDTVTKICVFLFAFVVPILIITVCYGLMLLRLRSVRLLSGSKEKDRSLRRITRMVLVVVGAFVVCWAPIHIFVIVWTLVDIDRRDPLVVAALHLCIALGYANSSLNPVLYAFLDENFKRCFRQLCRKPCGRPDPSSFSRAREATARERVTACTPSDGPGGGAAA
* hit, by the source's call; ? = inconclusive; . = no result shown. Most compounds without a hit are left out; they make up all but 2.6% or so of the library.

SMILES	MC4R ag barr	MC4R antag cAMP	Granule exo inh	iPSC survival up	TbMetRS inhib	ABCB6 inh MLPCN	MC4R barr conf	MOR-DOR barr ag
CCC(C(=O)NC1CCCCC1)N(Cc1cccs1)C(=O)CCC(=O)Nc1cc(C)on1 (centres undefined)	-1	4	2	0	1	92	.	.
O=C(COc1ccc2c(-c3ccccc3)cc(=O)oc2c1)N[C@@H](Cc1c[nH]c2ccc(O)cc12)C(=O)O	3	6	-5	-1	1	104	.	.
COc1cccc(N2CCN(C(=O)CNC(=O)c3sc4ccccc4c3Cl)CC2)c1	70*	-4	1	0	-1	107	3	3
CCOC(=O)c1sc2nc(NC(=O)C(C)(C)C)sc2c1C	10.0*	16	4	0	0	99	0	8
Cc1cc(SCC(=O)OC/C(O)=C(\C#N)c2nc3ccccc3[nH]2)c(C)cc1Br	1	8	-2	0	1	97	.	.
O=C(NCC1OCCc2ccccc21)c1cc(COc2ccc(F)cc2Cl)on1 (centres undefined)	15*	-1	2	-2	-1	101	6	7
CCCNC(=O)C(Cc1ccc(Cl)cc1)NC(=O)c1ccc(C#N)cc1 (centres undefined)	1	3	-6	1	0	97	.	.
Cn1c(Cc2ccccc2)nnc1SCC(=O)NC1CCCC1	0	11	6	0	0	100	.	.
Cc1sc(NC(=O)Cn2c(=O)oc3ccccc32)nc1-c1ccc(Cl)cc1	13*	0	-4	0	-1	95	3	7
CN(C)CCCN(C(=O)c1ccc([N+](=O)[O-])s1)c1nc2cc3c(cc2s1)OCCO3	-4	3	6	0	-1	106	.	.
N#C/C(=C(/O)COC(=O)CSc1ccc(Cl)cc1)c1nc2ccccc2[nH]1	9.7*	3	0	3	0	99	-4	4
CCC(C)c1ccc(OCCn2cc(/C=N/NC(=O)CSc3nnc(C)s3)c3ccccc32)cc1 (centres undefined)	16*	16	17	3	0	92	5	5
O=S(=O)(c1cccc(C(F)(F)F)c1)N1CCN(CC(O)COCc2ccccc2)CC1 (centres undefined)	1	1	0	0	0	97	.	.
CN(C)CCCN(C(=O)c1cc2cc([N+](=O)[O-])ccc2s1)c1nc2cc3c(cc2s1)OCCO3	35*	-5	76*	0	0	95	25*	17
CC(C)Oc1ccc(/C=C/C(=O)NCC2COc3ccccc3O2)cc1 (centres undefined)	10*	4	7	-1	-1	99	1	3
Cc1ccc2sc(N(CCCN(C)C)C(=O)CN3C(=O)c4ccccc4C3=O)nc2c1C	18*	-3	15	0	0	92	19*	9
CC(C)C[C@@H](CO)N(Cc1ccccc1)S(=O)(=O)N(Cc1ccccc1)[C@H](CO)CC(C)C	0	17	-13	-1	0	96	.	.
Cc1ccccc1N1CCN(S(=O)(=O)c2nnc(NC(=O)CC(C)C)s2)CC1	13*	-1	3	-2	0	101	1	6
C/C(=N\N=C(/N)SC1CC(=O)N(c2ccccc2)C1=O)c1cccs1 (centres undefined)	0	5	-2	4	0	97	.	.
O=C1/C(=C\c2c(NCCOCCO)nc3ccccn3c2=O)SC(=S)N1Cc1ccco1	10*	-2	0	0	0	145	5	8
C=CCOc1ccc(C2C3=C(CCCC3=O)N(CC(=O)O)C3=C2C(=O)CCC3)cc1OCC	1	4	-6	0	0	96	.	.
Cc1cc(-c2nnnn2-c2cc(Cl)cc(Cl)c2)no1	0	7	-1	-1	0	98	.	.
CN1CCn2cnc(C(=O)NCc3ccc(CNC(=O)OC(C)(C)C)cc3)c2C1=O	.	.	0	0	-1	100	.	.
Cc1nc(-c2cccc(NS(=O)(=O)c3ccccc3)c2)cs1	2	-1	0	5	-2	97	.	.
Cc1cnc(NC(=O)CSc2nnc(Cc3ccccc3)n2C)s1	-1	1	4	0	0	98	.	.
SMILES	MC4R ag barr	MC4R antag cAMP	Granule exo inh	iPSC survival up	TbMetRS inhib	ABCB6 inh MLPCN	MC4R barr conf	MOR-DOR barr ag
Cc1ccn2c(NC3CCCCC3)c(-c3cccc(-c4cccc(Cl)c4)c3)nc2c1	-2	4	18	2	-1	92	.	.
C(=C\c1ccccc1)/CN1CCN(Cc2nc(Cc3ccccc3)no2)CC1	0	0	-6	-2	-1	107	.	.
CCn1c2ccccc2c2cc(NC(=O)COc3ccccc3)ccc21	26*	-7	0	-2	-1	99	2	3
COC(=O)c1c(NC(=O)C(C)(C)C)sc2c1CCN(Cc1ccccc1)C2	11*	-9	1	2	-1	97	6	5
Cc1cccc(C(C)C)c1NC(=O)COC(=O)c1cccc(S(=O)(=O)N2CCc3ccccc3C2)c1	18*	-6	-1	0	0	97	8.6*	7
CCc1nnc(NC(=O)CCC(=O)Nc2ccc(C)cc2)s1	-3	14	-3	4	0	104	.	.
O=C(NCC1CCCO1)c1ccccc1NS(=O)(=O)c1ccc(F)cc1 (centres undefined)	0	-4	4	6	0	104	.	.
O=C(Nc1cccc2cccnc12)c1ccc(Br)cc1Br	1	-4	-2	0	0	102	.	.
CCc1ccc(OCCNC(=O)OCc2ccccc2)cc1	10.0*	-8	2	-1	-2	98	2	4
COc1ccc(/C=N/NC(=O)Nc2cccc3nsnc23)cc1OC	11*	1	2	2	0	93	1	12
Cc1cccc(NC(=O)c2cccc3c2C(=O)c2ccccc2-3)c1	33*	5	0	-1	0	94	8.3*	9
O=C(CCN1CCC(c2cccs2)=N1)c1cccs1	0	-4	-7	5	1	100	.	.
O=C(OCc1c(F)cccc1Cl)c1cccnc1Cl	0	-6	2	0	0	98	.	.
Cc1c(-c2ccc(F)cc2)nc(N)c(C#N)c1-c1ccco1	15*	3	-1	-1	-1	102	3	7
COc1ccc(-c2cc(C(=O)Nc3c(C)nn(Cc4ccccc4Cl)c3C)no2)cc1	13*	-4	-1	1	-1	78	11*	4
Cc1cccc(OCCn2cc(/C=N/NC(=O)c3ccncc3)c3ccccc32)c1	-1	9	4	0	0	94	.	.

Compound activity: PubChem, several laboratories
